Drawing on ChEMBL document CHEMBL1148730, “Design of noncompetitive interleukin-8 inhibitors acting on CXCR1 and CXCR2” (J Med Chem, 2007), this text covers inhibition and Inhibition for 77 compounds.

Format in all cases: functional
The nature of assay [1]: Inhibition of CXCL8-induced cell migration in human PMN cells at 0.01 uM by chemotaxis assay. In a few lines: (§1)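 Human PMNs from normal-donor buffy coats (dextran sedimentation, hypotonic lysis; 95% purity, >95% viability). Cells at 1.5-3 × 10⁶/mL preincubated 15 min at 37 °C with vehicle or compound, then seeded in triplicate in the upper well of a 48-well micro-chemotaxis chamber. Lower well held CXCL8 1 nM or CXCL1 10 nM. Chamber ran 45 min at 37 °C in 5% CO₂; filters were fixed and stained, and five 100× fields per well were counted.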

Assay [2] can be described thus: Inhibition of CXCL1-induced cell migration in human PMN cells at 0.01 uM by chemotaxis assay. In a few lines:
as §1

The nature of assay [3]: Inhibition of CXCL1-induced cell migration human PMN cells at 0.1 uM chemotaxis assay. In a few lines: as §1
Assay [4] is described as follows: Inhibition of CXCL8-induced cell migration in human PMN cells at 1 nM chemotaxis assay. In a few lines:
as §1

Consider `CC(C(=O)O)c1ccc(OS(=O)(=O)c2ccccc2)cc1` (stereo unspecified), for which the inhibition at 0.01 µM in assay [1] was found to be 55%; in assay [2] it was 54%. On to `CC(C(=O)O)c1ccc(C(C)(C)C)cc1` (stereo unspecified), for which, in assay [1], the inhibition at 0.01 µM stood at 6%. On to `CC(C(=O)O)c1cccc(C(C)(O)c2ccccc2)c1` (stereo unspecified), for which the inhibition at 0.01 µM in assay [1] was 0%.

Turning to `C[C@@H](C(=O)Nc1nc(C(F)(F)F)cs1)c1ccc(OS(=O)(=O)C(F)(F)F)cc1`, the inhibition at 0.01 µM in assay [1] amounted to 64%; in assay [2], 60%. For `CONC(=O)[C@H](C)c1ccc(OS(=O)(=O)C(F)(F)F)cc1`, the inhibition at 0.01 µM came out at 60% in assay [1] and 40% in assay [2]. On the same counts, the results for `Cc1ccc(S(=O)(=O)Nc2ccc(C(C)C(=O)O)cc2)cc1` (stereo unspecified) are 69% and 0%. For the compound `CC(C(=O)O)c1ccc(-c2cccs2)cc1` (stereo unspecified), the inhibition at 0.01 µM in assay [1] was determined as 11%. The same measure, in the same setting: in the case of `C[C@@H](C(=O)NS(=O)(=O)C(F)(F)F)c1ccc(OS(=O)(=O)C(F)(F)F)cc1` it was -4%; in that of `CC(C)c1ccc(C(C)C(=O)O)cc1` (stereo unspecified), 15%; in that of `CC(C(=O)O)c1ccc(OC(=O)c2ccccc2)cc1` (stereo unspecified), 32%. Regarding `CC(C(=O)O)c1cccc(C(=O)c2nccs2)c1` (stereo unspecified), the inhibition at 0.01 µM in assay [1] came to 63%; in assay [2] it was 48%. Turning to `CCC(=O)Oc1ccc(C(C)C(=O)O)cc1` (stereo unspecified), the inhibition at 0.01 µM in assay [1] is -6%.

Take `CC(C(=O)O)c1ccc(NS(=O)(=O)c2ccccc2)cc1` (stereo unspecified): the inhibition at 0.01 µM came out at 45% in assay [1] and 14% in assay [2]. In the same order, the values of `C[C@@H](C(=O)NS(=O)(=O)c1ccccc1)c1ccc(OS(=O)(=O)C(F)(F)F)cc1` are 43% and 8%. As to `CC(C(=O)O)c1ccc(Cc2ccccc2)cc1` (stereo unspecified), the inhibition at 0.01 µM turned out to be 1% in assay [1] and 35% in assay [2].

Consider `CC(C)c1cccc(C(C)C(=O)O)c1` (stereo unspecified), for which the inhibition at 0.01 µM in assay [1] turned out to be 62%; in assay [2], 55%. Turning to `CC(C(=O)O)c1ccc(NS(=O)(=O)C(F)(F)F)cc1` (stereo unspecified), the inhibition at 0.01 µM in assay [1] came to 10%. `CC(C(=O)O)c1ccc(CC2CC2)cc1` (stereo unspecified): the inhibition at 0.01 µM in assay [1] is 24%; in assay [2], 30%. Regarding `C[C@@H](C(=O)NC1CC1)c1ccc(OS(=O)(=O)C(F)(F)F)cc1`, the inhibition at 0.01 µM in assay [1] was -11%.

Regarding `CC(O)c1cccc(C(C)C(=O)O)c1` (stereo unspecified), the inhibition at 0.01 µM worked out at 43% in assay [1] and 40% in assay [2]. With `CCCCc1cccc(C(C)C(=O)O)c1` (stereo unspecified), the inhibition at 0.01 µM in assay [1] worked out at 3%. In the case of `C[C@@H](C(=O)O)c1cccc(C(=O)c2ccccc2)c1` [R-KETOPROFEN], the inhibition at 0.01 µM in assay [1] stood at 64%; in assay [2], 61%. As to `C[C@@H](C(=O)Nc1ncco1)c1ccc(OS(=O)(=O)C(F)(F)F)cc1`, the figures for the inhibition at 0.01 µM in assay [1] and in assay [2] were 50% and 48%, respectively. For the compound `CC(Cc1cccc(C(C)C(=O)O)c1)c1ccccc1` (stereo unspecified), in assay [1], the inhibition at 0.01 µM turned out to be 0%. On to `CCC(O)c1cccc(C(C)C(=O)O)c1` (stereo unspecified), for which the inhibition at 0.01 µM in assay [1] amounted to 57%; in assay [2], 40%. On the same counts, the results for `CC(C(=O)O)c1ccc(CC2CCC2)cc1` (stereo unspecified) are 55% and 59%. In turn, `CC(C(=O)O)c1ccc(N2Cc3ccccc3C2=O)cc1` (stereo unspecified) [INDOPROFEN] registered an Inhibition in assay [3] of 40%. Further, the inhibition at 0.01 µM in assay [1] is 50%.

For `CC(C(=O)O)c1ccc(CC2CCCCC2)cc1` (stereo unspecified), the inhibition at 0.01 µM in assay [1] worked out at 2%; in assay [2] it was 39%. In the case of `CC(C(=O)O)c1cccc(C(C)c2ccccc2)c1` (stereo unspecified), the figures for the inhibition at 0.01 µM in assay [1] and in assay [2] were 55% and 45%, respectively.

In the case of `Cc1ccc(S(=O)(=O)Oc2ccc(C(C)C(=O)O)cc2)cc1` (stereo unspecified), the inhibition at 0.01 µM in assay [1] worked out at 49%; in assay [2], 65%. For the compound `C/C=C/c1cccc(C(C)C(=O)O)c1` (stereo unspecified), the inhibition at 0.01 µM in assay [1] is -1%. The same measure, in the same setting: then `CNC(=O)[C@H](C)c1ccc(OS(=O)(=O)C(F)(F)F)cc1`, with 22%. On the same count and under the same terms, then `CC(C(=O)O)c1cccc(S(=O)(=O)c2ccccc2)c1` (stereo unspecified), with 9%. Turning to `C[C@@H](C(=O)N(C)O)c1ccc(OS(=O)(=O)C(F)(F)F)cc1`, the figures for the inhibition at 0.01 µM in assay [1] and in assay [2] were 48% and 47%, respectively. In the case of `CCC(=O)c1cccc(C(C)C(=O)O)c1` (stereo unspecified), the inhibition at 0.01 µM in assay [1] is 1%. Turning to `CC(C(=O)O)c1cccc(C(=O)c2cccs2)c1` (stereo unspecified), the inhibition at 0.01 µM in assay [1] was found to be 51%; in assay [2] it was 50%. On to `C[C@@H](C(=O)Nc1ccccc1)c1ccc(OS(=O)(=O)C(F)(F)F)cc1`, for which, in assay [1], the inhibition at 0.01 µM worked out at 10%.

As to `CC(C(=O)O)c1ccc(NS(=O)(=O)c2ccccc2Cl)cc1` (stereo unspecified), the inhibition at 0.01 µM in assay [1] was -2%; in assay [2] it was 66%. `CC(C(=O)O)c1ccc(OS(C)(=O)=O)cc1` (stereo unspecified): the inhibition at 0.01 µM in assay [1] was 5%. On the same count and under the same terms, then `CC(=O)c1cccc([C@@H](C)C(=O)O)c1`, with 5%. As to `CC(C(=O)O)c1ccc(OS(=O)(=O)C(F)(F)F)cc1` (stereo unspecified), the inhibition at 0.01 µM in assay [1] and in assay [2] was 57% throughout. Take `CCC(CC)c1cccc(C(C)C(=O)O)c1` (stereo unspecified): the figures for the inhibition at 0.01 µM in assay [1] and in assay [2] were 58% and 67%, respectively. For the compound `CC(C(=O)O)c1ccc(N2CCCC2=O)cc1` (stereo unspecified), the inhibition at 0.01 µM in assay [1] came out at 10%. As to `C[C@@H](C(=O)NCC1CC1)c1ccc(OS(=O)(=O)C(F)(F)F)cc1`, the inhibition at 0.01 µM in assay [1] was 12%. Turning to `CC(C)S(=O)(=O)NC(=O)[C@H](C)c1ccc(OS(=O)(=O)C(F)(F)F)cc1`, the results for the inhibition at 0.01 µM in assay [1] and in assay [2] were 60% and 15%, respectively. On the same counts, the results for `C[C@@H](C(=O)NO)c1ccc(OS(=O)(=O)C(F)(F)F)cc1` are 48% and 50%.

With `CC(C(=O)O)c1cccc(C(O)c2ccccc2)c1` (stereo unspecified) [2-{3-[HYDROXY(PHENYL)METHYL]PHENYL}PROPANOIC ACID], the inhibition at 0.01 µM in assay [1] was determined as 31%; in assay [2] it was 40%.

As to `CC(C(=O)O)c1cccc(Cc2ccccc2)c1` (stereo unspecified), in assay [1], the inhibition at 0.01 µM is 10%.

Turning to `CC(C(=O)O)c1ccc(OS(=O)(=O)C(C)C)cc1` (stereo unspecified), the results for the inhibition at 0.01 µM in assay [1] and in assay [2] were 49% and 46%, respectively. Turning to `CC(C(=O)O)c1ccc(-c2ccccc2)cc1` (stereo unspecified), the inhibition at 0.01 µM in assay [1] was determined as 0%. On to `CC(C)ONC(=O)[C@H](C)c1ccc(OS(=O)(=O)C(F)(F)F)cc1`, for which the figures for the inhibition at 0.01 µM in assay [1] and in assay [2] were 50% and 40%, respectively. In the same order, the values of `C[C@@H](C(=O)Nc1ccccn1)c1ccc(OS(=O)(=O)C(F)(F)F)cc1` are 48% and 50%. Consider `CC(C(=O)O)c1cccc(Oc2ccccc2)c1` (stereo unspecified) [FENOPROFEN], for which the inhibition at 0.01 µM in assay [1] is -17%. Same read-out and setting: in the case of `CC(C(=O)O)c1ccc(NS(=O)(=O)C(C)C)cc1` (stereo unspecified) it was 44%. Consider `CC(C(=O)O)c1ccc(CC2CCCC2)cc1` (stereo unspecified), for which the inhibition at 0.01 µM in assay [1] came out at 10%; in assay [2], 40%.

Consider `C[C@@H](C(N)=O)c1ccc(OS(=O)(=O)C(F)(F)F)cc1`, for which the inhibition at 0.01 µM in assay [1] was 60%; in assay [2], 58%. As to `CCc1ccccc1S(=O)(=O)Nc1ccc(C(C)C(=O)O)cc1` (stereo unspecified), the figures for the inhibition at 0.01 µM in assay [1] and in assay [2] were 47% and 80%, respectively.

Take `CC(C(=O)O)c1ccc(C2CCCCC2)cc1` (stereo unspecified) [HEXAPROFEN]: the inhibition at 0.01 µM in assay [1] came out at 10%. Consider `CC(C(=O)O)c1ccc(NS(C)(=O)=O)cc1` (stereo unspecified), for which, in assay [1], the inhibition at 0.01 µM is -8%. `CC(C)NC(=O)[C@H](C)c1ccc(OS(=O)(=O)C(F)(F)F)cc1` registered an Inhibition in assay [4] of 50%. In assay [2], the inhibition at 0.01 µM worked out at 72%. Turning to `CC(C)C(=O)c1cccc(C(C)C(=O)O)c1` (stereo unspecified), in assay [1], the inhibition at 0.01 µM came out at 20%.

For the compound `C[C@@H](C(=O)NC1CCCC1)c1ccc(OS(=O)(=O)C(F)(F)F)cc1`, the inhibition at 0.01 µM in assay [1] worked out at 0%. For the compound `CC(C(=O)O)c1cccc(C(=O)c2ccco2)c1` (stereo unspecified), in assay [1], the inhibition at 0.01 µM is -3%. In the case of `C[C@@H](C(=O)Nc1nccs1)c1ccc(OS(=O)(=O)C(F)(F)F)cc1`, the inhibition at 0.01 µM in assay [1] came to 57%; in assay [2], 56%.

`C[C@@H](C(=O)NS(=O)(=O)c1ccccc1Cl)c1ccc(OS(=O)(=O)C(F)(F)F)cc1`: the inhibition at 0.01 µM in assay [1] stood at 18%.

For the compound `CC(C)Cc1cccc(C(C)C(=O)O)c1` (stereo unspecified), in assay [1], the inhibition at 0.01 µM was -10%.

As to `C[C@@H](C(=O)Nc1ccncc1)c1ccc(OS(=O)(=O)C(F)(F)F)cc1`, in assay [1], the inhibition at 0.01 µM is 11%. Take `CC(C(=O)O)c1cccc(C(=O)C2CCCC2)c1` (stereo unspecified): the inhibition at 0.01 µM in assay [1] was -5%; in assay [2], 2%. For the compound `C[C@@H](C(=O)NS(C)(=O)=O)c1ccc(OS(=O)(=O)C(F)(F)F)cc1` [LADARIXIN], the results for the inhibition at 0.01 µM in assay [1] and in assay [2] were 60% and 61%, respectively.

For the compound `C[C@@H](C(=O)Nc1cccnc1)c1ccc(OS(=O)(=O)C(F)(F)F)cc1`, the inhibition at 0.01 µM in assay [1] was found to be 5%.

In the case of `C=C(c1ccccc1)c1cccc(C(C)C(=O)O)c1` (stereo unspecified), the inhibition at 0.01 µM in assay [1] was determined as 47%; in assay [2], 2%. Take `C/C=C/c1ccc(C(C)C(=O)O)cc1` (stereo unspecified): the inhibition at 0.01 µM in assay [1] was 11%. Regarding `CC(C(=O)O)c1cccc(C(=O)C2CCCCC2)c1` (stereo unspecified), the inhibition at 0.01 µM in assay [1] was determined as 5%; in assay [2], 4%. For `CC(C(=O)O)c1ccc(NC(=O)c2ccccc2)cc1` (stereo unspecified), the inhibition at 0.01 µM in assay [1] was found to be 8%. Turning to `C[C@@H](C(=O)NS(=O)(=O)c1cccnc1)c1ccc(OS(=O)(=O)C(F)(F)F)cc1`, the inhibition at 0.01 µM in assay [1] amounted to 11%. Take `CC(C)=Cc1ccc(C(C)C(=O)O)cc1` (stereo unspecified): in assay [1], the inhibition at 0.01 µM was determined as 14%. `CC(C(=O)O)c1cccc(C(=O)c2ncco2)c1` (stereo unspecified): the inhibition at 0.01 µM in assay [1] was found to be 26%.
